# Laboratory results: ChEMBL document CHEMBL1121685, “Development of new mitomycin C and porfiromycin analogues” (J Med Chem, 1981)
# How the values were obtained:
# Mus musculus [1] = test: Effect of compound on total white blood cell count in BDG1 male mice, after intraperitoneal administration at a dose of 3 mg/kg on day 3; assay type: functional
# Summary of the method: (§1)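 Single ip dose given on day 0 to BDG1 male mice over a descending dose series. Total white blood cell count is expressed as % change from untreated control on days 3, 5 and 7. Significance is flagged at p ≤ 0.05 and p ≤ 0.01.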
# Mus musculus [2] = test: Effect of compound on total white blood cell count in BDG1 male mice, after intraperitoneal administration at a dose of 3 mg/kg on day 5; assay type: functional; summary of the method: as §1
# Mus musculus [3] = species on record: Mus musculus; test: Degree of leukopenia produced by compound is assessed form Percent change in white cells on day 3; assay type: functional
# Summary of the method: (§2)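 BDG₁ male mice received a single ip dose on day 0. The dose series topped out at the LD₅₀ level, or at twice the optimal dose for some agents. Total white blood cell count was taken on days 3, 5 and 7 and expressed as % change from untreated controls. Significance was set at p ≤ 0.05 or p ≤ 0.01.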
# Mus musculus [4] = test: Antitumor activity against P-388 murine leukemia cells in CDF1 female mice after intraperitoneal administration at the specified optimal dose of 3.2 mg/kg; assay type: functional
# Mus musculus [5] = test: Effect of compound on total white blood cell count in BDG1 male mice, after intraperitoneal administration at a dose of 1.69 mg/kg on day 7; assay type: functional; summary of the method: as §2
# Mus musculus [6] = test: Effect of compound on total white blood cell count in BDG1 male mice, after intraperitoneal administration at a dose of 1.27 mg/kg on day 7; assay type: functional; summary of the method: as §2
# Mus musculus [7] = test: Effect of compound on total white blood cell count in BDG1 male mice, after intraperitoneal administration at a dose of 1.27 mg/kg on day 3; assay type: functional; summary of the method: as §2
# Mus musculus [8] = test: Effect of compound on total white blood cell count in BDG1 male mice, after intraperitoneal administration at a dose of 2.25 mg/kg on day 7; assay type: functional; summary of the method: as §1
# Mus musculus [9] = test: Effect of compound on total white blood cell count in BDG1 male mice, after intraperitoneal administration at a dose of 2.25 mg/kg on day 5; assay type: functional; summary of the method: as §1
# Mus musculus [10] = test: Effect of compound on total white blood cell count in BDG1 male mice, after intraperitoneal administration at a dose of 1.69 mg/kg on day 3; assay type: functional; summary of the method: as §2
# Mus musculus [11] = test: Effect of compound on total white blood cell count in BDG1 male mice, after intraperitoneal administration at a dose of 3 mg/kg on day 7; assay type: functional; summary of the method: as §1
# Mus musculus [12] = species on record: Mus musculus; test: Half-wave potential produced by the compound at their optimal dose; assay type: functional; parameters: unit not given here
# Mus musculus [13] = test: Effect of compound on total white blood cell count in BDG1 male mice, after intraperitoneal administration at a dose of 1.27 mg/kg on day 5; assay type: functional; summary of the method: as §2
# Mus musculus [14] = test: Effect of compound on total white blood cell count in BDG1 male mice, after intraperitoneal administration at a dose of 2.25 mg/kg on day 3; assay type: functional; summary of the method: as §1
# [15] = Therapeutic ratio is expressed as ratio of optimal dose and minimum effective dose; assay type: ADME; conditions: mouse; read-out: TR
# Summary of the method: (§3)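 10⁶ P-388 ascites cells implanted ip in CDF₁ female mice. Six mice per dose, 10 saline-injected controls, and a concurrent mitomycin C reference group. %T/C = median survival time of treated/control × 100. MED is the lowest dose giving %T/C > 125. Therapeutic ratio = optimal dose/MED.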
# Mus musculus [16] = test: Effect of compound on total white blood cell count in BDG1 male mice, after intraperitoneal administration at a dose of 1.69 mg/kg on day 5; assay type: functional; summary of the method: as §2
# Mus musculus [17] = test: Minimum effective dose that show activity against P-388 murine leukemia cells in CDF1 female mice, after intraperitoneal administration (optimal dose is 3.2 mg/kg); assay type: functional; conditions: P388, ip, read-out: MED; summary of the method: as §3
# Mus musculus [18] = test: Effect of compound on total white blood cell count in BDG1 male mice, after intraperitoneal administration at a dose of 59.0 mg/kg on day 5; assay type: functional
# Summary of the method: (§4)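 Single ip dose given on day 0 to BDG₁ male mice. Total white blood cell count measured on days 3, 5 and 7, expressed as % change from control. Highest dose was at the LD₅₀, or at twice the optimal dose where so footnoted. Significance reported at p ≤ 0.05 and p ≤ 0.01. D marks death of one or more mice.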
# Mus musculus [19] = test: Effect of compound on total white blood cell count in BDG1 male mice, after intraperitoneal administration at a dose of 44.25 mg/kg on day 5; assay type: functional; summary of the method: as §4
# Mus musculus [20] = test: Effect of compound on total white blood cell count in BDG1 male mice, after intraperitoneal administration at a dose of 44.25 mg/kg on day 7; assay type: functional; summary of the method: as §4
# Mus musculus [21] = test: Effect of compound on total white blood cell count in BDG1 male mice, after intraperitoneal administration at a dose of 59.0 mg/kg on day 7; assay type: functional; summary of the method: as §4
# Mus musculus [22] = test: Effect of compound on total white blood cell count in BDG1 male mice, after intraperitoneal administration at a dose of 44.25 mg/kg on day 3; assay type: functional; summary of the method: as §4
# Mus musculus [23] = test: Effect of compound on total white blood cell count in BDG1 male mice, after intraperitoneal administration at a dose of 33.18 mg/kg on day 3; assay type: functional; summary of the method: as §1
# Mus musculus [24] = test: Effect of compound on total white blood cell count in BDG1 male mice, after intraperitoneal administration at a dose of 33.18 mg/kg on day 7; assay type: functional; summary of the method: as §1
# Mus musculus [25] = test: Antitumor activity against P-388 murine leukemia cells in CDF1 female mice after intraperitoneal administration at the specified optimal dose of 25.6 mg/kg; assay type: functional
# Mus musculus [26] = test: Effect of compound on total white blood cell count in BDG1 male mice, after intraperitoneal administration at a dose of 33.18 mg/kg on day 5; assay type: functional; summary of the method: as §1
# Mus musculus [27] = test: Effect of compound on total white blood cell count in BDG1 male mice, after intraperitoneal administration at a dose of 59.0 mg/kg on day 3; assay type: functional; summary of the method: as §4
# Mus musculus [28] = test: Minimum effective dose that show activity against P-388 murine leukemia cells in CDF1 female mice, after intraperitoneal administration (optimal dose is 25.6 mg/kg); assay type: functional; conditions: P388, ip, read-out: MED; summary of the method: as §3
# Mus musculus [29] = test: Activity of compound dose of 4 mg/kg/day against Murine B-16 Melanocarcinoma in mice; assay type: functional
# Mus musculus [30] = test: Effect of compound on total white blood cell count in BDG1 male mice, after intraperitoneal administration at a dose of 7.5 mg/kg on day 5; assay type: functional
# Mus musculus [31] = test: Effect of compound on total white blood cell count in BDG1 male mice, after intraperitoneal administration at a dose of 3.16 mg/kg on day 7; assay type: functional
# Mus musculus [32] = test: Effect of compound on total white blood cell count in BDG1 male mice, after intraperitoneal administration at a dose of 7.5 mg/kg on day 3; assay type: functional
# Mus musculus [33] = test: Effect of compound on total white blood cell count in BDG1 male mice, after intraperitoneal administration at a dose of 4.22 mg/kg on day 7; assay type: functional
# Mus musculus [34] = test: Number of cured survivors, 45 days after administration of compound at a dose of 1 mg/kg/day in mice; assay type: functional
# Mus musculus [35] = test: Activity of compound dose of 1 mg/kg/day against Murine B-16 Melanocarcinoma in mice; assay type: functional
# Mus musculus [36] = test: Effect of compound on total white blood cell count in BDG1 male mice, after intraperitoneal administration at a dose of 3.16 mg/kg on day 5; assay type: functional
# Mus musculus [37] = test: Number of tumored survivors, 45 days after administration of compound at a dose of 1 mg/kg/day in mice; assay type: functional
# Mus musculus [38] = test: Activity of compound dose of 8 mg/kg/day against Murine B-16 Melanocarcinoma in mice; assay type: functional
# Mus musculus [39] = test: Number of tumored survivors, 45 days after administration of compound at a dose of 8 mg/kg/day in mice; assay type: functional
# Mus musculus [40] = test: Effect of compound on total white blood cell count in BDG1 male mice, after intraperitoneal administration at a dose of 5.63 mg/kg on day 3; assay type: functional
# Mus musculus [41] = test: Effect of compound on total white blood cell count in BDG1 male mice, after intraperitoneal administration at a dose of 3.16 mg/kg on day 3; assay type: functional
# Mus musculus [42] = test: Effect of compound on total white blood cell count in BDG1 male mice, after intraperitoneal administration at a dose of 5.63 mg/kg on day 7; assay type: functional
# Mus musculus [43] = test: Effect of compound on total white blood cell count in BDG1 male mice, after intraperitoneal administration at a dose of 7.5 mg/kg on day 7; assay type: functional
# Mus musculus [44] = test: Effect of compound on total white blood cell count in BDG1 male mice, after intraperitoneal administration at a dose of 4.22 mg/kg on day 3; assay type: functional
# Mus musculus [45] = test: Activity of compound dose of 0.5 mg/kg/day against Murine B-16 Melanocarcinoma in mice; assay type: functional
# Mus musculus [46] = test: Effect of compound on total white blood cell count in BDG1 male mice, after intraperitoneal administration at a dose of 5.63 mg/kg on day 5; assay type: functional
# Mus musculus [47] = test: Effect of compound on total white blood cell count in BDG1 male mice, after intraperitoneal administration at a dose of 4.22 mg/kg on day 5; assay type: functional
# Mus musculus [48] = test: Activity of compound dose of 2 mg/kg/day against Murine B-16 Melanocarcinoma in mice; assay type: functional
smiles,measurement,setting,value
COC12[C@@H]3N[C@@H]3CN1C1=C(C(=O)C(N3CC3C)=C(C)C1=O)[C@@H]2COC(N)=O (stereo partly drawn),Change,Mus musculus [1],-37%
same,Change,Mus musculus [2],-39%
same,Change,Mus musculus [3],-24%
same,T/C,Mus musculus [4],233%
same,Change,Mus musculus [5],3%
same,Change,Mus musculus [6],18%
same,Change,Mus musculus [7],-16%
same,Change,Mus musculus [8],-6%
same,Change,Mus musculus [9],-32%
same,Change,Mus musculus [10],-24%
same,Change,Mus musculus [11],-12%
same,E1/2,Mus musculus [12],-0.32
same,Change,Mus musculus [13],-5%
same,Change,Mus musculus [14],-36%
same,selectivity ratio,[15],32
same,Change,Mus musculus [16],-5%
same,minimal effective dose,Mus musculus [17],0.1 mg/kg
C#CCNC1=C(C)C(=O)C2=C(C1=O)[C@H](COC(N)=O)C1(OC)[C@H]3[C@@H](CN21)N3C (stereo partly drawn),Change,Mus musculus [18],-84%
same,Change,Mus musculus [19],-69%
same,Change,Mus musculus [20],-67%
same,Change,Mus musculus [21],-77%
same,Change,Mus musculus [22],-74%
same,Change,Mus musculus [23],-64%
same,Change,Mus musculus [24],-49%
same,T/C,Mus musculus [25],300%
same,Change,Mus musculus [26],-66%
same,Change,Mus musculus [27],-80%
same,selectivity ratio,[15],16
same,minimal effective dose,Mus musculus [28],1.6 mg/kg
CO[C@@]12[C@H](COC(N)=O)C3=C(C(=O)C(C)=C(N)C3=O)N1C[C@@H]1N[C@@H]12 [MITOMYCIN],T/C,Mus musculus [29],193%
same,Change,Mus musculus [30],-67%
same,Change,Mus musculus [31],-38%
same,Change,Mus musculus [32],-58%
same,Change,Mus musculus [33],-1%
same,Survivors,Mus musculus [34],1
same,Change,Mus musculus [3],-42%
same,T/C,Mus musculus [35],136%
same,T/C,Mus musculus [4],178%
same,Change,Mus musculus [36],-42%
same,Survivors,Mus musculus [37],1
same,T/C,Mus musculus [38],164%
same,Survivors,Mus musculus [39],1
same,Change,Mus musculus [40],-57%
same,Change,Mus musculus [41],-48%
same,E1/2,Mus musculus [12],-0.45
same,Change,Mus musculus [42],-26%
same,Change,Mus musculus [43],-53%
same,Change,Mus musculus [44],-55%
same,T/C,Mus musculus [45],122%
same,Change,Mus musculus [46],-58%
same,Change,Mus musculus [47],-53%
same,T/C,Mus musculus [48],159%
same,minimal effective dose,Mus musculus [17],0.2 mg/kg
